Data as given in publication PMC6272120 (Cancer Science, 2018).

Columns and labels:
[1] = system: RCC cells; assay: Comparison of TQ with everolimus; type: cell-based, human; details: Figure S3
[2] = system: E‐cadherin, N‐cadherin, vimentin in 786‐O and ACHN cells; assay: Western blot of EMT‐related proteins; type: cell-based, human
[3] = system: LC3 in 786‐O and ACHN cells; assay: Autophagy detection; type: cell-based, human
Summary of the method: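 786-O and ACHN cells pretreated 4 h with AMPK inhibitor (50 μmol/L), then 40 μmol/L test compound 24 h. RIPA lysis with protease/phosphatase inhibitors and PMSF on ice; BCA-normalised; 10%-15% SDS-PAGE, PVDF, 10% milk block 2 h RT; anti-LC3-I/II overnight 4°C, secondary 1 h; ECL detection. Mean ± SD of 3 independent experiments.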

[4] = system: 786‐O and ACHN cells; assay: Wound healing and transwell migration assay; type: cell-based, human
Summary of the method: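 Transwell, 8-μm pores: 1 × 10⁴ cells (migration) or 2 × 10⁴ on Matrigel (invasion) in serum-free medium with treatment above complete medium at matching concentration, 24 h. Cells fixed 4% paraformaldehyde, stained .1% crystal violet, counted in 4 random fields. Mean ± SD, 3 experiments.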

[5] = system: lung metastasis of 786‐O cells; assay: Metastatic tumor model, luciferase‐tagged 786‐O cells via tail veins; type: in vivo, nude mice; details: vs control
Summary of the method: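 Male nude mice, 5 weeks old, 19-22 g, received luciferase-tagged 786-O cells by tail vein, then two groups. Dosing was intraperitoneal DMSO (control) or test compound 20 mg/kg every 3 days. At day 30: D-luciferin 150 mg/kg i.p., 10 min wait, chloral hydrate anaesthesia, then bioluminescence imaging. Lung tumours harvested and H&E-stained.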

[6] = system: 786‐O cells; assay: Cell viability assay; type: cell-based; details: Homo sapiens
Summary of the method: (§1)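 Cells in RPMI-1640 with 10% FBS, seeded 5 × 10³/well, left overnight. Medium then replaced with test compound at 0, 10, 20, 40, 60, 80 and 100 μmol/L for 24 or 48 h. CCK8 added for 4 h at 37°C; OD read at 490 nm. Mean ± SD of 3 independent experiments.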

[7] = system: ACHN cells; assay: Cell viability assay; type: cell-based; details: Homo sapiens
Summary of the method: as §1

[8] = system: AMPK/mTOR signaling pathway in 786‐O and ACHN cells; assay: Western blot of AMPK/mTOR signaling pathway; type: cell-based, human; details: 0, 20, 40, 60 μmol/L TQ, 24 hours
Summary of the method: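 786-O and ACHN cells exposed 24 h to test compound at 0, 20, 40, 60 μmol/L. RIPA lysis with protease/phosphatase inhibitors and PMSF; BCA-normalised; 10%-15% SDS-PAGE, PVDF, 10% milk block. Probed overnight at 4°C for AMPK, p-AMPK (Thr172), mTOR, p-mTOR (Ser2448), p-S6K (Thr389), LC3; secondary 1 h; ECL. Mean ± SD, 3 independent experiments.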

[9] = system: 786‐O xenograft tumors; assay: Subcutaneous 786‐O xenograft tumor model; type: in vivo, nude mice
Summary of the method: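 Male nude mice, 5 weeks old, 19-22 g, given 1 × 10⁶ 786-O cells s.c. with Matrigel in the right flank. At 100-150 mm³, randomised 5 per group: intraperitoneal DMSO or test compound 20 mg/kg every 3 days. Volume ((length × width²) × .5) and body weight recorded every 3 days. Tumours excised and weighed after 30 days. Mean ± SD.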

[10] = system: HK‐2 normal renal tubular epithelial cells; assay: Cell viability assay; type: cell-based, human; details: HK‐2, low doses of TQ (less than 60 μmol/L)
[11] = system: 786‐O and ACHN cells; assay: Transwell invasion assay; type: cell-based, human; details: 0, 20, 40, 60 μmol/L TQ
[12] = compound C 50 μmol/L pretreatment 4 hours, then TQ 40 μmol/L 24 hours
[13] = 3‐MA 5 mmol/L with TQ 40 μmol/L
[14] = TQ 20 mg/kg intraperitoneal every 3 days, 30 days

CO[C@H]1C[C@@H]2CC[C@@H](C)[C@@](O)(O2)C(=O)C(=O)N2CCCC[C@H]2C(=O)O[C@H]([C@H](C)C[C@@H]2CC[C@@H](OCCO)[C@H](OC)C2)CC(=O)[C@H](C)/C=C(\C)[C@@H](O)[C@@H](OC)C(=O)[C@H](C)C[C@H](C)/C=C/C=C/C=C/1C [everolimus]
inhibiting migration and invasion, inducing autophagy and MET, compared with TQ [1]: significantly more potent than TQ

c1cc(-c2cnn3cc(-c4ccc(OCCN5CCCCC5)cc4)cnc23)ccn1 [compound C]
effect on TQ‐induced MET [2, 12]: weakened TQ‐induced MET | effect on TQ‐induced LC3 [3, 12]: effects of TQ on LC3 could be receded | effect on TQ anti‐migratory and anti‐invasive effects (transwell) [4, 12]: attenuated the migratory and invasive capacities of autophagy induced by TQ

Cn1cnc(N)c2ncnc1-2 [3‐MA, 3‐methyladenine]
effect on TQ‐induced MET [2, 13]: abate TQ‐induced MET | effect on anti‐migratory ability of TQ [4, 13]: remarkably attenuated

CC1=CC(=O)C(C(C)C)=CC1=O [TQ, 2‐methyl‐5‐isopropyl‐1,4‐benzoquinone]
lung metastasis (bioluminescence) [5, 14]: significantly inhibited lung metastasis | number of metastatic nodules in the lungs (H&E) ([5]; TQ 20 mg/kg): significant decrease in the number of metastatic nodules | expression of EMT markers ([2]; different concentrations for 24 hours or 40 μmol/L for different times): upregulated epithelial markers (E‐cadherin), while downregulating mesenchymal markers (N‐cadherin, vimentin) | LC3 puncta (autophagosomes and autolysosomes) ([3]; 40 μmol/L TQ, 24 hours, vs control group): number of both yellow and red puncta increased dramatically | LC3‐II expression ([3]; western blot, different concentrations of TQ): upregulate LC3‐II in a concentration‐dependent manner | IC50 ([6]; 786-0, 24 h, read-out: IC50 value, inhibition on cell growth): 55 µM | inhibition at 40 µM ([6]; 786-0, read-out: inhibitory rate of cell proliferation): < 20% | IC50 ([7]; 24 h, read-out: IC50 value, inhibition on cell growth): 72 µM | inhibition at 40 µM ([7]; read-out: inhibitory rate of cell proliferation): < 20% | cancer cell migration ([4]; wound healing 40 μmol/L, transwell 0, 20, 40, 60 μmol/L, 24 hours): attenuated cancer cell migration in a time‐dependent and concentration‐dependent manner | expression of p‐AMPK [8]: elevated | expressions of p‐mTOR and p‐S6K [8]: reduced | tumor growth / tumor weight vs control [9, 14]: TQ inhibited RCC cell growth in vivo | expression of E‐cadherin and N‐cadherin in xenograft tumors ([9]; immunohistochemistry and western blot, TQ 20 mg/kg): increased expression of E‐cadherin and decreased expression of N‐cadherin | effect on cell growth of normal cells [10]: no significant decrease in cell growth | number of invaded cells [11]: number of invaded cells decreased with the increase of TQ concentration
